Reference: ChEMBL document CHEMBL1121573, “2-(Aminomethyl)phenols, a new class of saluretic agents. 1. Effects of nuclear substitution” (J Med Chem, 1980)
“And” between values parts separate entries of the source, which are not always exact repeats. Equal entries are not always repeated.

Columns and labels:
Canis familiaris [1] = test: Compound administered intravenously was evaluated for salidiuretic activity measured as sodium ion excretion in Dog; Value ranges from 800-899; assay type: ADME, organism-based, Canis lupus familiaris, Urine; details: in vivo, iv
In short: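 Conditioned female mongrel dogs, postabsorptive, water-loaded (500 mL po) 1 h before sodium pentobarbital anesthesia (30 mg/kg iv). Bladder catheter; creatinine 4 g sc; phosphate–mannitol buffer pH 7.4 infused (3.0 mL/min) throughout. […] Urine Na+ measured; response scored 0–6.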

Rattus norvegicus [2] = test: Oral diuretic activity was evaluated by measuring K+ excretion in Rat at 9 mg/kg […] ( 0-5 hr); assay type: ADME, organism-based, Urine; design: dose 9 mg/kg
In short: (§1)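 Female Charles-River rats (150–170 g) were kept overnight on a sugar diet with water ad libitum. Test substance was dissolved in DMF and diluted with water containing Tween 80 to a final 4% DMF vehicle, then given po in 5.0 mL. Rats were housed three per metabolism cage, and 0–5 h urine was assayed for Na⁺, K⁺ and Cl⁻ alongside concurrent placebo groups. Values are mequiv × 100 per cage, geometric means of three cages per dose.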

Canis familiaris [3] = test: Oral diuretic activity was evaluated by measuring Na+ excretion in dog at 16.2 mg/kg after […] ( 0-6 hr); assay type: ADME, organism-based, Canis lupus familiaris, Urine; design: dose 16.2 mg/kg; details: in vivo
In short: (§2)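 Dogs; spontaneous urine was pooled with bladder urine drained by catheter at the end of 6 h. Urine volume was measured, and aliquots were assayed for Na+, K+ and Cl− by standard methods. Values are geometric means, expressed as mequiv over 0–6 h.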

Canis familiaris [4] = test: Oral diuretic activity was evaluated by measuring Na+ excretion in dog at 1.8 mg/kg after […] ( 0-6 hr); assay type: ADME, organism-based, Canis lupus familiaris, Urine; design: dose 1.8 mg/kg; details: in vivo; in short: as §2
Rattus norvegicus [5] = test: Oral diuretic activity was evaluated by measuring K+ excretion in Rat at 27 mg/kg after po administration ( 0-5 hr); details: in vivo
Canis familiaris [6] = test: Oral diuretic activity was evaluated by measuring K+ excretion in dog at 1.8 mg/kg after ip administration ( 0-6 hr); assay type: ADME, organism-based, Canis lupus familiaris, Urine; design: dose 1.8 mg/kg, route intraperitoneal; details: in vivo
In short: (§3)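 Spontaneous urine was pooled with bladder urine collected by catheterization at 6 h. Volume was measured and Na+, K+ and Cl− were determined by standard methods. Values are geometric means.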

Rattus norvegicus [7] = test: Evaluated for salidiuretic activity measured as sodium ion excretion in Rat, administered orally at a dose of 50 mg/kg; assay type: functional, Urine; design: unit not given beside the values; details: route oral
In short: (§4)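 Female Charles-River rats (150–170 g), overnight on sugar diet with water ad libitum. Compound dissolved in DMF, diluted with water containing Tween 80 (final 4% DMF), given po in 5.0 mL; concurrent vehicle placebo. Three rats per metabolism cage; 0–5 h urine analysed for Na+, K+, Cl-. Values: mequiv × 100 per cage, geometric means of three cages per dose; scored 0–6 by Na+.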

Canis familiaris [8] = test: Oral diuretic activity was evaluated by measuring Cl- excretion in dog at 5.4 mg/kg after […] ( 0-6 hr); assay type: ADME, organism-based, Canis lupus familiaris, Urine; design: dose 5.4 mg/kg, route intraperitoneal; details: in vivo
Rattus norvegicus [9] = test: Oral diuretic activity was evaluated by measuring Na+ excretion in Rat at 27 mg/kg […] ( 0-5 hr); assay type: ADME, organism-based, Urine; design: dose 27 mg/kg
In short: (§5)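 Female Charles-River rats (150–170 g) were kept overnight on a sugar diet with water ad libitum. Compound was dissolved in DMF, then diluted with water containing Tween 80 (3 drops/100 mL) to a final 4% DMF, and given po in 5.0 mL. Rats were housed three per metabolism cage. Urine from 0–5 h was analysed for Na+, K+ and Cl−, with concurrent placebo controls. Values are mequiv × 100 per cage, geometric mean of three cages per dose.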

Rattus norvegicus [10] = test: Oral diuretic activity was evaluated by measuring Na+ excretion in Rat at 9 mg/kg […] ( 0-5 hr); assay type: ADME, organism-based, Urine; design: dose 9 mg/kg; details: in vivo, ip; in short: as §5
Canis familiaris [11] = test: Oral diuretic activity was evaluated by measuring Cl- excretion in dog at 16.2 mg/kg after […] ( 0-6 hr); assay type: ADME, organism-based, Canis lupus familiaris, Urine; design: dose 16.2 mg/kg, route intraperitoneal; details: in vivo
Canis familiaris [12] = test: Oral diuretic activity was evaluated by measuring Na+ excretion in dog at 0.6 mg/kg after ip administration ( 0-6 hr); assay type: ADME, organism-based, Canis lupus familiaris, Urine; design: dose 0.6 mg/kg, route intraperitoneal; details: in vivo; in short: as §3
Rattus norvegicus [13] = test: Oral diuretic activity was evaluated by measuring Na+ excretion in Rat at 81 mg/kg […] ( 0-5 hr); assay type: ADME, organism-based, Urine; design: dose 81 mg/kg; in short: as §5
Canis familiaris [14] = test: Oral diuretic activity was evaluated by measuring K+ excretion in dog at 0.6 mg/kg after […] ( 0-6 hr); assay type: ADME, organism-based, Canis lupus familiaris, Urine; design: dose 0.6 mg/kg, route intraperitoneal; details: in vivo
Canis familiaris [15] = test: Oral diuretic activity was evaluated by measuring Cl- excretion in dog at 0.6 mg/kg after […] ( 0-6 hr); assay type: ADME, organism-based, Canis lupus familiaris, Urine; design: dose 0.6 mg/kg, route intraperitoneal; details: in vivo
Rattus norvegicus [16] = test: Oral diuretic activity was evaluated by measuring Na+ excretion in Rat at 3 mg/kg […] ( 0-5 hr); assay type: ADME, organism-based, Urine; design: dose 3 mg/kg; details: in vivo, ip; in short: as §5
Rattus norvegicus [17] = test: Oral diuretic activity was evaluated by measuring K+ excretion in Rat at 3 mg/kg after […] ( 0-5 hr); assay type: ADME, organism-based, Urine; design: dose 3 mg/kg; in short: as §1
Rattus norvegicus [18] = test: Oral diuretic activity was evaluated by measuring Cl- excretion in Rat at 81 mg/kg after po administration ( 0-5 hr); details: in vivo
Rattus norvegicus [19] = test: Oral diuretic activity was evaluated by measuring Cl- excretion in Rat at 3 mg/kg after […] ( 0-5 hr); assay type: ADME, organism-based, Urine; design: dose 3 mg/kg, route intraperitoneal; details: in vivo
Rattus norvegicus [20] = test: Maximum fall in mean arterial blood pressure was measured in SH rats when compound was administered at 20 mg/kg perorally; assay type: functional; details: route oral
[21] = Compound administered orally at a dose of 5 mg/kg was evaluated for salidiuretic activity measured as sodium ion excretion in Rat; assay type: organism-based; design: dose 5 mg/kg; details: Urine; in short: as §4
Rattus norvegicus [22] = test: Compound administered orally at a dose of 1 mg/kg was evaluated for salidiuretic activity measured as sodium ion excretion in Rat; details: in vivo, po
[23] = Evaluated for salidiuretic activity measured as sodium ion excretion in Rat, administered orally at a dose of 16.5 mg/kg; assay type: organism-based; design: dose 16.5 mg/kg; details: Urine; in short: as §4
Rattus norvegicus [24] = test: Oral diuretic activity was evaluated by measuring Cl- excretion in Rat at 9 mg/kg […] ( 0-5 hr); assay type: ADME, organism-based, Urine; design: dose 9 mg/kg; details: in vivo; in short: as §1
Canis familiaris [25] = test: Oral diuretic activity was evaluated by measuring Na+ excretion in dog at 5.4 mg/kg after ip administration ( 0-6 hr); assay type: ADME, organism-based, Canis lupus familiaris, Urine; design: dose 5.4 mg/kg, route intraperitoneal; details: in vivo
In short: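 Urine collected over 0–6 h: spontaneous voids were pooled with bladder urine taken by catheterization at 6 h. Urine volume was measured, and aliquots were analysed for Na+, K+ and Cl− by standard methods. Electrolyte excretion is reported as geometric means.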

Rattus norvegicus [26] = test: Oral diuretic activity was evaluated by measuring K+ excretion in Rat at 81 mg/kg […] ( 0-5 hr); assay type: ADME, organism-based, Urine; design: dose 81 mg/kg; in short: as §1
Rattus norvegicus [27] = test: Oral diuretic activity was evaluated by measuring Cl- excretion in Rat at 27 mg/kg after […] ( 0-5 hr); assay type: ADME, organism-based, Urine; design: dose 27 mg/kg, route intraperitoneal; details: in vivo
Canis familiaris [28] = test: Oral diuretic activity was evaluated by measuring K+ excretion in dog at 16.2 mg/kg after ip administration ( 0-6 hr); assay type: ADME, organism-based, Canis lupus familiaris, Urine; design: dose 16.2 mg/kg, route intraperitoneal; details: in vivo; in short: as §3
Canis familiaris [29] = test: Oral diuretic activity was evaluated by measuring K+ excretion in dog at 5.4 mg/kg after ip administration ( 0-6 hr); assay type: ADME, organism-based, Canis lupus familiaris, Urine; design: dose 5.4 mg/kg, route intraperitoneal; details: in vivo; in short: as §3
Canis familiaris [30] = test: Oral diuretic activity was evaluated by measuring Cl- excretion in dog at 1.8 mg/kg after […] ( 0-6 hr); assay type: ADME, organism-based, Canis lupus familiaris, Urine; design: dose 1.8 mg/kg, route intraperitoneal; details: in vivo
Rattus norvegicus [31] = test: Oral diuretic activity was evaluated by measuring K+ excretion in Rat at 27 mg/kg […] (0-5 hr); assay type: ADME, organism-based, Urine; design: dose 27 mg/kg; in short: as §1
Rattus norvegicus [32] = test: Oral diuretic activity was evaluated by measuring Na+ excretion in Rat at 81 mg/kg […] (0-5 hr); assay type: ADME, organism-based, Urine; design: dose 81 mg/kg; details: in vivo
Rattus norvegicus [33] = test: Oral diuretic activity was evaluated by measuring Cl- excretion in Rat at 27 mg/kg […] (0-5 hr); assay type: ADME, organism-based, Urine; design: dose 27 mg/kg; details: in vivo
Rattus norvegicus [34] = test: Oral diuretic activity was evaluated by measuring K+ excretion in Rat at 9 mg/kg […] (0-5 hr); assay type: ADME, organism-based, Urine; design: dose 9 mg/kg; in short: as §1
Rattus norvegicus [35] = test: Oral diuretic activity was evaluated by measuring Cl- excretion in Rat at 9 mg/kg […] (0-5 hr); assay type: ADME, organism-based, Urine; design: dose 9 mg/kg; details: in vivo; in short: as §1
Rattus norvegicus [36] = test: Oral diuretic activity was evaluated by measuring Cl- excretion in Rat at 81 mg/kg after po administration (0-5 hr); details: in vivo
Rattus norvegicus [37] = test: Oral diuretic activity was evaluated by measuring K+ excretion in Rat at 81 mg/kg after […] (0-5 hr); assay type: ADME, organism-based, Urine; design: dose 81 mg/kg; in short: as §1
Rattus norvegicus [38] = test: Oral diuretic activity was evaluated by measuring Na+ excretion in Rat at 27 mg/kg […] (0-5 hr); assay type: ADME, organism-based, Urine; design: dose 27 mg/kg; details: in vivo; in short: as §5
Rattus norvegicus [39] = species: Rattus norvegicus; test: Time taken for the decrease in arterial pressure was measured; assay type: functional, Artery

CC(C)(C)c1cc(CN)c(O)c(C(=O)O)c1.Cl
Diuretic activity (Canis familiaris [1]): 800

CCc1c(Cl)c(C)c(CN)c(O)c1Cl.Cl
Diuretic activity (Rattus norvegicus [2]): 0.56
Diuretic activity (Canis familiaris [3]): 33.33
Diuretic activity (Canis familiaris [4]): 19.43
Diuretic activity (Rattus norvegicus [5]): 0.55
Diuretic activity (Canis familiaris [6]): 3.62
Diuretic activity (Rattus norvegicus [7]): 3.6
Diuretic activity (Canis familiaris [8]): 37.15
Diuretic activity (Rattus norvegicus [9]): 2.17
Diuretic activity (Rattus norvegicus [10]): 2.02
Diuretic activity (Canis familiaris [11]): 38.78
Diuretic activity (Canis familiaris [12]): 8.12
Diuretic activity (Rattus norvegicus [13]): 2.29
Diuretic activity (Canis familiaris [14]): 2.01
Diuretic activity (Canis familiaris [15]): 9.91
Diuretic activity (Rattus norvegicus [16]): 1.14
Diuretic activity (Rattus norvegicus [17]): 0.44
Diuretic activity (Rattus norvegicus [18]): 3.2
Diuretic activity (Rattus norvegicus [19]): 1.62
MAP (Rattus norvegicus [20]): 10 mmHg
Diuretic activity [21]: 2.6
Diuretic activity (Rattus norvegicus [22]): 0.7
Diuretic activity [23]: 3.3
Diuretic activity (Rattus norvegicus [24]): 2.84
Diuretic activity (Canis familiaris [25]): 33.15
Diuretic activity (Rattus norvegicus [26]): 0.44
Diuretic activity (Rattus norvegicus [27]): 3.14
Diuretic activity (Canis familiaris [28]): 6.25
Diuretic activity (Canis familiaris [29]): 5.9
Diuretic activity (Canis familiaris [30]): 22.93

NNc1nncc2ccccc12 [HYDRALAZINE]
Diuretic activity (Rattus norvegicus [31]): 0.07
Diuretic activity (Rattus norvegicus [32]): 0.17
Diuretic activity (Rattus norvegicus [33]): 0.02
Diuretic activity (Rattus norvegicus [34]): 0.27
Diuretic activity (Rattus norvegicus [35]): 0.02
Diuretic activity (Rattus norvegicus [36]): 0.01
Diuretic activity (Rattus norvegicus [37]): 0.11
Diuretic activity (Rattus norvegicus [38]): 0.04
Duration (Rattus norvegicus [39]): 8 h and 18 h
